Experimental data published in ChEMBL document CHEMBL4715748, “Synthesis and biological investigation of new equatorial (β) stereoisomers of 3-aminotropane arylamides with atypical antipsychotic profile” (Bioorg Med Chem, 2016).
Active and inactive are the calls of the source. The calls are words filed in the database; no cut-off is given here.

Legend:
[1] = target: D(2) dopamine receptor (Rattus norvegicus, UniProt P61169); assay: Displacement of [3H] Spiperone from rat striatum dopamine D2 receptor measured after 30 mins by liquid scintillation counter method
Summary of the method: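 Competition binding in rat brain tissue membranes against D2, 5-HT1A and 5-HT2A sites; Ki reported as mean ± S.E.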

[2] = target: Dopamine D2 receptor and Serotonin 2a receptor (D2 and 5HT2a) (Rattus norvegicus) (UniProt P61169+P14842); assay: Ratio of pKi for displacement of [3H]-ketanserin from rat cerebral cortex 5HT2A receptor measured after 20 mins by liquid scintillation counter method to pKi for displacement of [3H] Spiperone from rat striatum dopamine D2 receptor measured after 30 mins by liquid scintillation counter method
Summary of the method: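 Ratio of pKi values, 5-HT2A over D2, computed from competition radioligand binding in rat brain tissue.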

[3] = Effect on body temperature in Swiss Albino mouse assessed as rectal body temperature at 10 mg/kg, ip measured after 60 mins by thermometer (reference value: 0.33 to 0.61 degreeC); type: ADME, organism-based; details: in vivo, 1 h
[4] = Effect on body temperature in Swiss Albino mouse assessed as rectal body temperature at 20 mg/kg, ip measured after 60 mins by thermometer (reference value: 0.33 to 0.61 degreeC); type: ADME, organism-based; details: in vivo, 1 h
[5] = Effect on body temperature in Swiss Albino mouse assessed as rectal body temperature at 20 mg/kg, ip measured after 120 mins by thermometer (reference value: 0.15 to 1.11 degreeC); type: ADME, organism-based; details: in vivo, 2 h
[6] = tested on: Mus musculus; assay: Effect on 8-OH-DPAT-induced hypothermia in Swiss albino mouse assessed as change in rectal body temperature at 10 mg/kg, ip pretreated with compound for 45 mins followed by 8-OH-DPAT challenge and measured after 60 min by thermometer (reference value: -0.66 to -0.5 degreeC); type: functional, organism-based; details: time 105.0 min
[7] = Effect on 8-OH-DPAT-induced lower lip retraction in Wistar rat at 10 mg/kg, ip pretreated with compound for 45 mins followed by 8-OH-DPAT challenge and measured after 15 mins (reference value: 2.7 to 2.8); type: functional; details: time 60 min, 1 h
[8] = tested on: Mus musculus; assay: Antipsychotic activity Swiss Albino mouse assessed as inhibition of DOI-induced head twitching by measuring number of episodes at 1.25 mg/kg, ip administered 30 mins prior to DOI stimulation (reference value: 19.63 to 19.88); type: functional; details: 0.5 h
Summary of the method: (§1)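 Male Albino Swiss mice (24–28 g) were habituated to sawdust-lined cages 20 min before the first treatment. Compounds were suspended in 1% aqueous Tween 80 and given i.p. 30 min before (±)-DOI, 2.5 mg/kg i.p. in aqueous solution. Head twitches were counted blind over 20 min, n=8 per group, mean ± SEM, one-way ANOVA with Dunnett's test.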

[9] = tested on: Mus musculus; assay: Antipsychotic activity in Swiss Albino mouse assessed as inhibition of apomorphine-induced climbing behaviour at 10 mg/kg, ip administered 30 mins prior to APO challenge and measured after 30 mins; type: functional, organism-based; details: time 60.0 min
Summary of the method: (§2)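 Male Albino Swiss mice received compound i.p. (10 mg/kg in 1% Tween 80) 30 min before the test and apomorphine 2.5 mg/kg s.c. 10 min before the test. Each mouse was placed in a cage with a metal grid and scored positive when all four paws were on the grid. Blinded observation every 10 min to 60 min, then at 120 min. n=8, Fisher's exact test with Yates' correction.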

[10] = tested on: Mus musculus; assay: Antipsychotic activity Swiss Albino mouse assessed as inhibition of DOI-induced head twitching by measuring number of episodes at 0.625 mg/kg, ip administered 30 mins prior to DOI stimulation (reference value: 19.63 to 19.88); type: functional; details: 0.5 h; summary of the method: as §1
[11] = tested on: Mus musculus; assay: Antipsychotic activity in Swiss Albino mouse assessed as inhibition of apomorphine-induced climbing behaviour at 10 mg/kg, ip administered 30 mins prior to APO challenge and measured after 60 mins; type: functional, organism-based; details: time 90.0 min; summary of the method: as §2
[12] = tested on: Mus musculus; assay: Antipsychotic activity in Swiss Albino mouse assessed as inhibition of apomorphine-induced climbing behaviour at 10 mg/kg, ip administered 30 mins prior to APO challenge and measured after 40 mins; type: functional, organism-based; details: time 70.0 min; summary of the method: as §2

Chain of Dopamine D2 receptor and Serotonin 2a receptor (D2 and 5HT2a) (Rattus norvegicus) (P14842 whole entry, looked up): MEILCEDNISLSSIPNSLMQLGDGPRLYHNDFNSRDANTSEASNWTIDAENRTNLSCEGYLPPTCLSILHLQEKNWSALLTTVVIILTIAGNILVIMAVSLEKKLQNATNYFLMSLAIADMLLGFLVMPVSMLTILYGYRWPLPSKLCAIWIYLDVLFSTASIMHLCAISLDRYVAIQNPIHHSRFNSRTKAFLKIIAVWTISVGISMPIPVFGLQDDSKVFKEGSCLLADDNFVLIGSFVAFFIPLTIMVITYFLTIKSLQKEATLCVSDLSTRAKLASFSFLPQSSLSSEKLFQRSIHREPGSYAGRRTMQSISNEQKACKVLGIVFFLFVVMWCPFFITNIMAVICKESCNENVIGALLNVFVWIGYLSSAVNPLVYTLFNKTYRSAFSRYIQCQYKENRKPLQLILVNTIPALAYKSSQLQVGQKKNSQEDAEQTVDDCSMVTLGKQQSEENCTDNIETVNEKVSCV
Chain of Dopamine D2 receptor and Serotonin 2a receptor (D2 and 5HT2a) (Rattus norvegicus) (P61169 whole entry, looked up): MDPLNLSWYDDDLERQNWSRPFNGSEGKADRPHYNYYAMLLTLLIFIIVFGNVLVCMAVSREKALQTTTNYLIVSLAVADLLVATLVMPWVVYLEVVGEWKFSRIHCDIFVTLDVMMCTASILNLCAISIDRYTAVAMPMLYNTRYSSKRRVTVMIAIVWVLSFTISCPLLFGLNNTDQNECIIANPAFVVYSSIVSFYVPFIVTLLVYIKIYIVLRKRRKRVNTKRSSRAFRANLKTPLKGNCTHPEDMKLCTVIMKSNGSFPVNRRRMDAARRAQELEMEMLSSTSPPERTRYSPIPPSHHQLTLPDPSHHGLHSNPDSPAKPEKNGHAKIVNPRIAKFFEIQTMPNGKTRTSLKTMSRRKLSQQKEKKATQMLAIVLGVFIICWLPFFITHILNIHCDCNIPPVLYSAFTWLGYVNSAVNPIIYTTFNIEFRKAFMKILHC
Chain of D(2) dopamine receptor (P61169 whole entry): as the sequence (P61169 whole entry, looked up) above

Cc1cccc(CN2C3CCC2CC(NC(=O)c2ccc4ccccc4c2)C3)c1 (centres undefined)
Ki [1]: 0.0033 µM | Ratio pKi [2]: 0.78 | deltaT [3]: 0.73 °C | deltaT [4]: 0.47 °C | deltaT [5]: 0.24 °C | deltaT [6]: -0.05 °C | Activity [7]: 2.3 | Activity [8]: 15.63 | inhibition [9]: Active

O=C(NC1CC2CCC(C1)N2Cc1cccc(Cl)c1)c1ccc2ccccc2c1 (centres undefined)
Ki [1]: 0.0036 µM | Ratio pKi [2]: 0.81 | deltaT [3]: 1 °C | deltaT [4]: 0.41 °C | deltaT [5]: 1 °C | deltaT [6]: -0.67 °C | Activity [7]: 2.6

O=C(NC1CC2CCC(C1)N2Cc1ccc(F)cc1)c1ccc2ccccc2c1 (centres undefined)
Ki [1]: 0.137 µM | Ratio pKi [2]: 0.97 | deltaT [3]: 0.5 °C | deltaT [4]: 0.46 °C | deltaT [5]: 0.54 °C | deltaT [6]: -0.73 °C | Activity [7]: 2.5 | Activity [8]: 12.63 | Activity [10]: 17.63 | inhibition [11]: Active

O=C(NC1CC2CCC(C1)N2Cc1cccc(Br)c1)c1ccc2ccccc2c1 (centres undefined)
Ki [1]: 0.0116 µM | Ratio pKi [2]: 0.88 | deltaT [3]: 0.76 °C | deltaT [4]: 0.49 °C | deltaT [5]: 1.23 °C | deltaT [6]: -0.72 °C | Activity [7]: 2.4 | inhibition [9]: Active

O=C(NC1CC2CCC(C1)N2Cc1cccc(F)c1)c1ccc2ccccc2c1 (centres undefined)
Ki [1]: 0.214 µM | Ratio pKi [2]: 1.05 | deltaT [3]: 0.53 °C | deltaT [4]: 0.43 °C | deltaT [5]: 0.81 °C | deltaT [6]: -0.78 °C | Activity [7]: 2.4 | Activity [8]: 2.3 | Activity [10]: 17.38 | inhibition [12]: Active
